From ChEMBL document CHEMBL3271971, “Antineoplastic and biochemical properties of arylsulfonylhydrazones of 2-formylpyridine N-oxide” (J Med Chem, 1976) come the findings set out here.

As a reminder, the T/C is the ratio of treated to control.

One data set has as its system Mus musculus. In words: Toxicity in CD-1 mouse allografted with mouse S180A cells assessed as change in body weight at maximum effective dose administered qd for 6 days (reference value: 23.2%). It counts as organism-based. The settings on record: 144 h.
A short description of data set [1]: Antineoplastic activity against mouse S180A cells allografted in CD-1 mouse assessed as average survival at maximum effective dose administered qd for 6 days relative to control. It counts as functional. Put shortly: (§1)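 Sarcoma 180 ascites cells were transplanted from a donor mouse bearing a 7-day tumour. Each agent was tested at 10–60 mg/kg/day, once daily for six consecutive days, starting 24 h after transplantation, in groups of 5–10 mice. Pooled untreated controls totalled 40 mice. Mice surviving beyond 50 days were counted as 50-day survivors, and body-weight change over therapy served as the toxicity index.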

Data set [2] in a line: Antineoplastic activity against mouse S180A cells allografted in CD-1 mouse assessed as average survival at maximum effective dose administered qd for 6 days (reference value: 12.5 +/- 0.3 days). It is filed as functional. Summed up:
as §1

Data set [3] can be described thus: Antineoplastic activity against mouse S180A cells allografted in CD-1 mouse assessed as mouse survival at maximum effective dose administered qd for 6 days measured for 50 days relative to control. It is filed as functional. Put shortly:
as §1

Data set [4] is described as follows: Antineoplastic activity against mouse S180A cells allografted in CD-1 mouse assessed as maximum dose required for increase in mouse survival administered qd for 6 days. It is filed as functional.

As for `Cc1ccc(S(=O)(=O)N/N=C/c2ccccn2)cc1`, the Activity in the data set with Mus musculus worked out at 20.1%; in data set [4], 10 mg/kg. The T/C in data set [1] worked out at 123%. The Survival in data set [2] came to 15.4 days; in data set [3], 0%.

Take `Cc1ccc(S(=O)(=O)N/N=C/c2ccc[n+]([O-])c2)cc1`: the results for the Activity (in the data set on Mus musculus; in data set [4]) were 0% and 60 mg/kg, respectively. In addition, the T/C in data set [1] is listed as 109%. The Survival was found to be 13.6 days in data set [2] and 0% in data set [3].

As to `CS(=O)(=O)N/N=C/c1cccc[n+]1[O-]`, the Activity in the data set on Mus musculus was 20%; in data set [4] it was 60 mg/kg. Also, the T/C in data set [1] came to 123%. The figures for the Survival in data set [2] and in data set [3] were 15.4 days and 0%, respectively.

Turning to `CS(=O)(=O)N/N=C/c1ccncc1`, the Activity came out at 18.6% in the data set with Mus musculus and 20 mg/kg in data set [4]. For the same compound, the T/C in data set [1] is recorded as 107%. Moreover, the Survival turned out to be 13.4 days in data set [2] and 0% in data set [3].

`O=S(=O)(Cc1ccccc1)N/N=C/c1ccncc1`: the Activity is -3.3% with Mus musculus and 60 mg/kg in data set [4]. Further, the T/C in data set [1] came out at 169%. The Survival in data set [2] stood at 21.2 days; in data set [3], 0%.

Regarding `Cc1ccc(S(=O)(=O)N/N=C/c2ccccc2[N+](=O)[O-])cc1`, the Activity came to 2.1% in the data set on Mus musculus and 60 mg/kg in data set [4]. Also, the T/C in data set [1] was 105%. Also, the Survival amounted to 13.2 days in data set [2] and 0% in data set [3].

As for `Cc1ccc(S(=O)(=O)N/N=C/c2ccccc2)cc1`, the Activity in the data set with Mus musculus came out at 15.1%; in data set [4], 20 mg/kg. The T/C in data set [1] was 115%. Further, the figures for the Survival in data set [2] and in data set [3] were 14.4 days and 0%, respectively.

With `O=S(=O)(N/N=C/c1ccc2ccccc2[n+]1[O-])c1ccccc1`, the results for the Activity (in the data set on Mus musculus; in data set [4]) were 2.6% and 20 mg/kg, respectively. The T/C in data set [1] is recorded as 109%. Further, the Survival worked out at 13.6 days in data set [2] and 0% in data set [3].

As to `Cc1ccc(C(=O)N/N=C/c2cccc[n+]2[O-])cc1`, the Activity in the data set with Mus musculus was 10.2%; in data set [4], 60 mg/kg. Also, the T/C in data set [1] came out at 90%. For the same compound, the Survival stood at 11.2 days in data set [2] and 0% in data set [3].

In the case of `O=S(=O)(Cc1ccccc1)N/N=C/c1cccc[n+]1[O-]`, the figures for the Activity (in the data set with Mus musculus; in data set [4]) were -0.3% and 40 mg/kg, respectively. Also, the T/C in data set [1] was 282%. Further, the figures for the Survival in data set [2] and in data set [3] were 35.2 days and 40%, respectively.

Regarding `O=S(=O)(N/N=C/c1cccc[n+]1[O-])c1ccccc1`, the Activity in the data set on Mus musculus was -5.2%; in data set [4] it was 40 mg/kg. Moreover, the T/C in data set [1] stood at 339%. For the same compound, the Survival in data set [2] was 42.4 days; in data set [3], 40%.

For the compound `Cc1ccc(S(=O)(=O)N/N=C/c2cccnc2)cc1`, the Activity with Mus musculus was found to be 12.6%; in data set [4] it was 60 mg/kg. Moreover, the T/C in data set [1] turned out to be 106%. Besides, the figures for the Survival in data set [2] and in data set [3] were 13.2 days and 0%, respectively.

For `Cc1ccc(S(=O)(=O)N/N=C/c2cc[n+]([O-])cc2)cc1`, the Activity in the data set on Mus musculus turned out to be 17.7%; in data set [4], 60 mg/kg. Further, the T/C in data set [1] stood at 123%. In addition, the Survival was determined as 15.4 days in data set [2] and 0% in data set [3].

For `Cc1ccc(S(=O)(=O)N/N=C/c2ccncc2)cc1`, the figures for the Activity (in the data set on Mus musculus; in data set [4]) were -0.9% and 60 mg/kg, respectively. The T/C in data set [1] worked out at 226%. Further, the Survival in data set [2] was found to be 28.2 days; in data set [3], 10%.

For the compound `O=S(=O)(N/N=C/c1c2ccccc2cc[n+]1[O-])c1ccccc1`, the figures for the Activity (in the data set on Mus musculus; in data set [4]) were 1.6% and 10 mg/kg, respectively. Besides, in data set [1], the T/C is recorded as 107%. Further, the Survival in data set [2] turned out to be 13.4 days; in data set [3] it was 0%.

As to `Cc1ccc(C(=O)N/N=C/c2ccccn2)cc1`, the Activity in the data set on Mus musculus worked out at 17.4%; in data set [4], 60 mg/kg. Besides, the T/C in data set [1] is reported as 94%. The Survival in data set [2] came out at 11.8 days; in data set [3], 0%.
